The results in this text go back to ChEMBL document CHEMBL1641573, “3-[(Imidazolidin-2-yl)imino]indazole ligands with selectivity for the α(2)-adrenoceptor compared to the imidazoline I(1) receptor” (Bioorg Med Chem, 2011).

The target of test [1] is T1, Alpha-2A adrenergic receptor (Homo sapiens, UniProt P08913).
T1 sequence (P08913 whole entry): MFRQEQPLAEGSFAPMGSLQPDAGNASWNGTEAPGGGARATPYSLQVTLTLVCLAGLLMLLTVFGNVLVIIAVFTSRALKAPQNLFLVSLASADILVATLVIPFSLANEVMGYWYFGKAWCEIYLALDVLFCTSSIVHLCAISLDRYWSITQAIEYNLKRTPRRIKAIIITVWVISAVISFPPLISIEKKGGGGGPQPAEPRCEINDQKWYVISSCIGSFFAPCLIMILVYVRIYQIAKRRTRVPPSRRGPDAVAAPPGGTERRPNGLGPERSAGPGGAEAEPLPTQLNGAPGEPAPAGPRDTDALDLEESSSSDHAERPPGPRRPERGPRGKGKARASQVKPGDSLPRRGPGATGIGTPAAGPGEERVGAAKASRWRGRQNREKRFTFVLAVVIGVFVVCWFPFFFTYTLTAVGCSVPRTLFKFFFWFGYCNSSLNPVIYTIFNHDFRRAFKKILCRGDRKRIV
The test is described as follows: Agonist activity at human recombinant alpha2A adrenergic receptor expressed in CHO cells assessed as induction of [35S]GTPgammaS binding after 60 mins by scintillation counting. Format: functional, cell-based. In a few lines:
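Membranes from CHO-K1 cells expressing human α2A-adrenoceptor, in Tris buffer pH 7.4 with 10 µM GDP, 5 mM MgCl2 and 150 mM NaCl; 5 µg protein preincubated with agonist 30 min at 37 °C, then 0.1 nM [35S]GTPγS for 60 min at 37 °C. Filtration and scintillation counting, duplicates, at least three repeats.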

For test [2], the system named is Rattus norvegicus. Description: Cardioprotectant activity in Wistar rat assessed as change in heart rate at 0.1 mg/kg, iv. Format: functional.
The test system of test [3] is Rattus norvegicus. Description: Cardioprotectant activity in Wistar rat assessed as change in heart rate at 1 mg/kg, iv. The class given is functional.
The next test has as its target Nischarin (Rattus norvegicus, UniProt Q4G017). Description: Displacement of [3H]clonidine from imidazoline I1 receptor in Sprague-Dawley rat kidney membrane after 45 mins by liquid scintillation counting. Format: cell membranes. In a few lines: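 Specific binding defined by 10 µM rilmenidine. 11 test concentrations, 50 mM Tris-HCl pH 7.4, room temperature 45 min. Filtration through PEI-soaked glass-fibre filters, scintillation counting, IC50 by curve fitting.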

Test [4] is filed under the species Rattus norvegicus. Description: Selectivity ratio of IC50 for imidazoline I1 receptor in Sprague-Dawley rat kidney membrane to Ki for alpha2 adrenergic receptor in Sprague-Dawley rat brain membrane. The class given is cell membranes.
Test [5] deals with T2, Alpha-2A adrenergic receptor (Homo sapiens) (UniProt P08913).
T2 sequence (whole entry): T1 sequence (P08913 whole entry)
The test is described as follows: Agonist activity at human recombinant alpha2A adrenergic receptor expressed in CHO cells assessed as induction of [35S]GTPgammaS binding after 60 mins by scintillation counting relative to noradrenaline. The class given is functional, cell-based. In a few lines:
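Membranes from CHO-K1 cells expressing human α2A-adrenoceptor, in Tris buffer pH 7.4 with 10 µM GDP, 5 mM MgCl2 and 150 mM NaCl; 5 µg protein preincubated with agonist 30 min at 37 °C, then 0.1 nM [35S]GTPγS for 60 min at 37 °C. Filtration and scintillation counting, duplicates, at least three repeats. Curve fit gave EC50 and intrinsic activity as % of noradrenaline.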

Test [6] concerns the target T3, Adrenergic receptor alpha-2 (Rattus norvegicus, UniProt P22086+P19328+P22909).
T3 sequence (P22086 whole entry): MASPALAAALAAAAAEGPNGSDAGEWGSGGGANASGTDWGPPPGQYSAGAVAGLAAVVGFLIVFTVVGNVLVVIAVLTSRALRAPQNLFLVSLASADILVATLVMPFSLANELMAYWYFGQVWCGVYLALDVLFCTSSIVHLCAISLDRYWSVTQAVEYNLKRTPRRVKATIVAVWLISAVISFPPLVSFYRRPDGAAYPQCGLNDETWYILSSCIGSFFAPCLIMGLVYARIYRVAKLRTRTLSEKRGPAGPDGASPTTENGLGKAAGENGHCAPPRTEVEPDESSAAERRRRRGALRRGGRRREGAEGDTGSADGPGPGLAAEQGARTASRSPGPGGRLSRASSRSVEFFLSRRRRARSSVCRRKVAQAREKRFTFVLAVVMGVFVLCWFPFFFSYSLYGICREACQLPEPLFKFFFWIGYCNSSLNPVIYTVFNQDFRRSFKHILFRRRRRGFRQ
T3 sequence (P19328 whole entry): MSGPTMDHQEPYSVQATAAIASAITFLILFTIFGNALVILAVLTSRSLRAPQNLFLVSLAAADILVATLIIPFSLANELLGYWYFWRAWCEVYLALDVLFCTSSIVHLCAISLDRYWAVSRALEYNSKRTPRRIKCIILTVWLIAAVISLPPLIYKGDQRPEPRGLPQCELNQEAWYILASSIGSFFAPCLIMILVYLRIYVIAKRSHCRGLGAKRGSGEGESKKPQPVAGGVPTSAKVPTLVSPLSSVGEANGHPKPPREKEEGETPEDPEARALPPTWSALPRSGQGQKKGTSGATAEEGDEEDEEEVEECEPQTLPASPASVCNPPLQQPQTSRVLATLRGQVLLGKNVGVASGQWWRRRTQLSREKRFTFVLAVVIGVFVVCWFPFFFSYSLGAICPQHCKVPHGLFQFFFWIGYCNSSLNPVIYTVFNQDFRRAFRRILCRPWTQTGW
T3 sequence (P22909 whole entry): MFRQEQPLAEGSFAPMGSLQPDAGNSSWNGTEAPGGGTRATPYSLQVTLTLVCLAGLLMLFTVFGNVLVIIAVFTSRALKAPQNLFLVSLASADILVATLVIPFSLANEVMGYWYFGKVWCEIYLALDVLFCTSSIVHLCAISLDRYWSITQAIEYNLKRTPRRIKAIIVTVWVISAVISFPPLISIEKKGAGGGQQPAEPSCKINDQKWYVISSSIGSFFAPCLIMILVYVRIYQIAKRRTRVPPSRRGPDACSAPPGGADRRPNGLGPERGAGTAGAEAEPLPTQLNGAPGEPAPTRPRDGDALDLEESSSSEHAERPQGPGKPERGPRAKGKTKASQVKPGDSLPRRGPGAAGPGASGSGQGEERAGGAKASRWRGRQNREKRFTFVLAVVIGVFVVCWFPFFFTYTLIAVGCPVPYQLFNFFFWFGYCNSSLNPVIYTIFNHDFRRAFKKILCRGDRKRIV
The test is described as follows: Displacement of [3H]RX821002 from alpha2 adrenergic receptor in Sprague-Dawley rat brain membrane after 45 mins by liquid scintillation counting. Format: cell membranes. Put shortly:
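Crude P2 brain membranes from male Sprague–Dawley rats (0.2–0.3 mg protein) incubated with 11 concentrations (0.01 nM–100 µM) and 1 nM of [3H]2BFI (I2), [3H]prazosin (α1) or [3H]RX821002 (α2), at room temperature in triplicate. Non-specific binding: BU224, phenylephrine or rauwolscine. Filtration, scintillation counting, Ki by Cheng–Prusoff from 3–4 experiments.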

The subject of test [7] is Rattus norvegicus. The test is described as follows: Cardioprotectant activity in Wistar rat assessed as change in mean arterial pressure at 0.1 mg/kg, iv. The class given is functional, Artery.
Test [8] concerns Rattus norvegicus. Description: Cardioprotectant activity in Wistar rat assessed as change in mean arterial pressure at 1 mg/kg, iv. Format: functional, Artery.
The subject of test [9] is Rattus norvegicus. The test is described as follows: Cardioprotectant activity in Wistar rat assessed as change in mean arterial pressure at 0.01 mg/kg, iv. Format: functional, Artery.

pEC50, pIC50: −log10 of the molar value.

Nischarin, sequence (Q4G017 whole entry): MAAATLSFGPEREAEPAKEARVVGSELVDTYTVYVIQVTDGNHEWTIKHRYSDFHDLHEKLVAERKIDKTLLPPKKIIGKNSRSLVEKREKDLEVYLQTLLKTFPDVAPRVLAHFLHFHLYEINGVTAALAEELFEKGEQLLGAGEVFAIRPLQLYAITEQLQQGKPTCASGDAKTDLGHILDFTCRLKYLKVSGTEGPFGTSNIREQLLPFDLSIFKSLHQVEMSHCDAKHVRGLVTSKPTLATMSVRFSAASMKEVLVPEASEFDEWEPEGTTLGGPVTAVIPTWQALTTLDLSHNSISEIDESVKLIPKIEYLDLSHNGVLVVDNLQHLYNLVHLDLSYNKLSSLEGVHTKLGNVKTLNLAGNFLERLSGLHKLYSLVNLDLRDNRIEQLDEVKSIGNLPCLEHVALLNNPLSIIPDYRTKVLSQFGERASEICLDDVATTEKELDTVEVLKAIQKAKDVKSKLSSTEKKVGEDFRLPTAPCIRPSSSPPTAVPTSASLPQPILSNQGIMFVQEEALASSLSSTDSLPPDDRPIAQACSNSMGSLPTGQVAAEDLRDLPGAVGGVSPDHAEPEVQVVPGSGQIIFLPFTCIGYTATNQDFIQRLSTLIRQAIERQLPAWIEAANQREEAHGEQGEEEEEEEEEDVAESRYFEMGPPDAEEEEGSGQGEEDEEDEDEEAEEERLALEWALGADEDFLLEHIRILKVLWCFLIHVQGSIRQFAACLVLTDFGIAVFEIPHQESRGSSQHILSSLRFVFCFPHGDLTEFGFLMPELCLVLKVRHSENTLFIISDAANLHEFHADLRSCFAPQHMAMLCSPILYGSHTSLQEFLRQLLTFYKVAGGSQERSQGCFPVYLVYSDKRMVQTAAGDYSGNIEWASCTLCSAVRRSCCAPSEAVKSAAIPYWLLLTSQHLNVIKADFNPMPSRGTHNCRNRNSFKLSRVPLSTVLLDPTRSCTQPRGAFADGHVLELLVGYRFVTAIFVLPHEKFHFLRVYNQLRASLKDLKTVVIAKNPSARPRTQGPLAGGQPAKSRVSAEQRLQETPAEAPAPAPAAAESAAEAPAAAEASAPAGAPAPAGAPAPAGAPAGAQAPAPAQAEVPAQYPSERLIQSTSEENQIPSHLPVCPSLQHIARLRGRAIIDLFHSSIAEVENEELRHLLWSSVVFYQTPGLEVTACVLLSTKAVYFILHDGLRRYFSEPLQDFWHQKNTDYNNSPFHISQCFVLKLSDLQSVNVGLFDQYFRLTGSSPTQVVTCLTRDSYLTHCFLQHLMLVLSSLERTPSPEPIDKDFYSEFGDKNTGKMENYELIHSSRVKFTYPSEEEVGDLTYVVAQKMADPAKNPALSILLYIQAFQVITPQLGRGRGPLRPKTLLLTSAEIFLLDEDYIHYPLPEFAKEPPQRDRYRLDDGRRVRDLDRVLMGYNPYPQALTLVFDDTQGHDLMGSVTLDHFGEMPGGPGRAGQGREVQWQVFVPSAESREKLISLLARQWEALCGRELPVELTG

As to `Cl.Clc1cccc2c(N=C3NCCN3)n[nH]c12`, the pEC50 in test [1] was 7.14. The Activity in the test on Rattus norvegicus [2] is reported as -92 bpm; in the test with Rattus norvegicus [3] it was -117 bpm; with Rattus norvegicus [7], -21.7 mmHg; in the test on Rattus norvegicus [8] it was -37.2 mmHg; in the test with Rattus norvegicus [9], -12.2 mmHg. On Nischarin, this molecule had a negative-log IC50 (pIC50) of 5.40. In addition, in the test listed under Rattus norvegicus [4], the Ratio is 30. Also, the Intrinsic activity in test [5] is 66%. This molecule also showed a Ki in test [6] of 133 nM.
With `Cc1cccc2[nH]nc(N=C3NCCN3)c12.Cl`, the negative logarithm of the EC50 (pEC50) in [1] is 7.85. The Activity in the test with Rattus norvegicus [2] is -132 bpm; in the test with Rattus norvegicus [3] it was -155 bpm; in the test on Rattus norvegicus [7], -53.5 mmHg; in the test on Rattus norvegicus [8], -22 mmHg; in the test on Rattus norvegicus [9], -17.1 mmHg. At Nischarin, this molecule gave a negative logarithm of the IC50 (pIC50) of 4.49. Besides, the Ratio in the test filed under Rattus norvegicus [4] came out at 690. The Intrinsic activity in [5] was found to be 40%. In [6], this molecule came in with a Ki of 22.6 nM.
Regarding `Cl.Clc1cccc2[nH]nc(N=C3NCCN3)c12`, the pEC50 in test [1] is 6.62. Moreover, the Activity with Rattus norvegicus [2] is recorded as -40 bpm; in the test with Rattus norvegicus [3], -68 bpm; with Rattus norvegicus [7], -10.8 mmHg; in the test on Rattus norvegicus [8], -23.6 mmHg; in the test with Rattus norvegicus [9], -10.8 mmHg. This molecule had a negative-log IC50 (pIC50) at Nischarin of 5.74. Also, in the test listed under Rattus norvegicus [4], the Ratio turned out to be 115. Further, the Intrinsic activity in test [5] is 13%. The molecule further displayed a Ki in test [6] of 15.9 nM.
